In ChEMBL document CHEMBL1139438, “Synthesis of N3,5'-cyclo-4-(beta-D-ribofuranosyl)-vic-triazolo[4,5-b]pyridin-5-one, a novel compound with anti-hepatitis C virus activity” (J Med Chem, 2004):

How the values were obtained:
[1] = Effective concentration required for antiviral activity against pinchinde virus; format: functional
[2] = Effective concentration required for antiviral activity against west Nile virus; format: functional
[3] = Concentration required for cytotoxic activity against african green monkey kidney MA-104 cell line was determined using neutral red method; format: functional; settings: Cercopithecidae, MA104
[4] = test system: Respiratory syncytial virus; assay: Effective concentration required for antiviral activity against respiratory syncytial virus; format: functional, organism-based; settings: human respiratory syncytial virus
[5] = Effective concentration required for antiviral activity against bovine viral diarrhoea virus; format: functional, Bovine viral diarrhea virus 1
[6] = test system: Human immunodeficiency virus; assay: Effective concentration required for antiviral activity against human immunodeficiency virus; format: functional, organism-based; settings: Human immunodeficiency virus 1
Hepatitis B virus [7] = assay: Effective concentration required for 90% of antiviral activity against hepatitis B virus; format: functional
[8] = Effective concentration required for 90% of antiviral activity against bovine viral diarrhoea virus; format: functional, Bovine viral diarrhea virus 1; settings: Bovine viral diarrhea virus isolates and strains
[9] = test system: Human immunodeficiency virus; assay: Effective concentration required for 90% of antiviral activity against human immunodeficiency virus; format: functional; settings: Human immunodeficiency virus 1
Huh-7 [10] = assay: Effective concentration required for 90% reduction in subgenomic hepatitis C virus replicon RNA levels in Huh-7 cells after 96 hr of compound exposure; format: functional; settings: Homo sapiens, Huh-7, 96 h
Summary of the method: (§1)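 HCV subgenomic replicon-bearing Huh-7 cells were seeded at 1000 cells/well in 96-well plates, with compound added immediately after seeding, and incubated for 96 h. Total cellular RNA was isolated. Replicon RNA and a ribosomal RNA internal control were amplified by single-step multiplex real-time RT-PCR. HCV RNA was normalized to rRNA by ΔΔCt and calibrated against the no-drug control. Recombinant interferon alpha-2a was the positive control.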

[11] = Effective concentration required for antiviral activity against punta toro A virus; format: functional
Yellow fever virus = assay: Effective concentration required for antiviral activity against yellow fever virus; format: functional, organism-based
Human respirovirus 3 = assay: Effective concentration required for antiviral activity against Parainfluenza virus; format: functional, organism-based
CCRF-CEM = assay: Concentration required for cytotoxic activity against human T-cell lymphoma CEM cell line was determined using MST dye; format: functional
Summary of the method: (§2)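 Cytotoxicity was read with an MTS-dye cell proliferation assay and expressed as CC50 (µM).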

Vero [12] = assay: Concentration required for cytotoxic activity against african green monkey kidney Vero cell line was determined using MST dye; format: functional; settings: Chlorocebus sabaeus; summary of the method: as §2
SK-MEL-28 = assay: Concentration required for cytotoxic activity against human malignant melanoma SK-MEL-28 cell line was determined using MST dye; format: functional; summary of the method: as §2
HepG2 = assay: Concentration required for cytotoxic activity against human hepatocellular carcinoma HepG2 cell line was determined using MST dye; format: functional; summary of the method: as §2
Huh-7 [13] = assay: Concentration required for cytotoxic activity against human hepatocellular carcinoma Huh-7 cell line was determined using MST dye; format: functional; summary of the method: as §2
A549 = assay: Concentration required for cytotoxic activity against human lung carcinoma A-549 cell line using neutral red method; format: functional
LLC-MK2 = assay: Concentration required for cytotoxic activity against rhesus monkey kidney LLC-MK2 cell line was determined using neutral red method; format: functional, Cercopithecidae; settings: Macaca mulatta
Measles morbillivirus = assay: Effective concentration required for antiviral activity against measles virus; format: functional, organism-based
Huh-7 [14] = assay: Effective concentration required for reduction in subgenomic hepatitis C virus replicon RNA levels in Huh-7 cells after 96 hr of compound exposure; format: functional, cell-based; settings: Homo sapiens, Huh-7, 96 h; summary of the method: as §1
Vero [15] = assay: Concentration required for cytotoxic activity against african green monkey kidney Vero cell line was determined using neutral red dye; format: functional; settings: Chlorocebus sabaeus
MDCK = assay: Concentration required for cytotoxic activity against madin darby canine kidney MDCK cell line was determined using neutral red method; format: functional; settings: Canis lupus familiaris
CV-1 = assay: Concentration required for cytotoxic activity against african green monkey kidney CV-1 cell line was determined using neutral red method; format: functional, Cercopithecidae; settings: Chlorocebus aethiops
[16] = Concentration required for cytotoxic activity against african green monkey kidney B-SC-1 cell line was determined using neutral red method; format: functional; settings: Cercopithecidae, BSC-1
PBMC = assay: Concentration required for cytotoxic activity against primary human peripheral blood mononuclear PBM cell line was determined using MST dye; format: functional; summary of the method: as §2
KB = assay: Concentration required for cytotoxic activity against human epidermoid carcinoma of the nasopharynx KB cell line was determined using neutral red method; format: functional
Influenza A virus = assay: Effective concentration required for antiviral activity against Influenza A virus; format: functional, organism-based
Influenza B virus = assay: Effective concentration required for antiviral activity against Influenza B virus; format: functional, organism-based
unidentified adenovirus = assay: Effective concentration required for antiviral activity against adenovirus type 1; format: functional, organism-based, Human adenovirus 1
Hepatitis B virus [17] = assay: Effective concentration required for antiviral activity against hepatitis B virus; format: functional, organism-based
Human rhinovirus sp. = assay: Effective concentration required for antiviral activity against rhinovirus; format: functional, organism-based, Enterovirus
Human alphaherpesvirus 1 [18] = assay: Effective concentration required for antiviral activity against herpes simplex virus type 1
Human alphaherpesvirus 1 [19] = assay: Effective concentration required for 90% of antiviral activity against herpes simplex virus type 1

## O=c1ccc2nnn3c2n1C1O[C@H](C3)[C@@H](O)[C@H]1O
[1]
  EC50: > 100 µM
[2]
  EC50: > 100 µM
[3]
  CC50: > 100 µM
[4]
  EC50: > 100 µM
[5]
  EC50: > 100 µM
[6]
  EC50: > 100 µM
Hepatitis B virus [7]
  EC90: > 100 µM
[8]
  EC90: > 100 µM
[9]
  EC90: > 100 µM
Huh-7 [10]
  EC90: 79.8 µM
[11]
  EC50: > 100 µM
Yellow fever virus
  EC50: > 100 µM
Human respirovirus 3
  EC50: > 100 µM
CCRF-CEM
  CC50: 13.8 µM
Vero [12]
  CC50: > 100 µM
SK-MEL-28
  CC50: > 100 µM
HepG2
  CC50: 74.4 µM
Huh-7 [13]
  CC50: 49.6 µM
A549
  CC50: > 100 µM
LLC-MK2
  CC50: > 100 µM
Measles morbillivirus
  EC50: > 100 µM
Huh-7 [14]
  EC50: 19.7 µM
Vero [15]
  CC50: > 100 µM
MDCK
  CC50: > 100 µM
CV-1
  CC50: > 100 µM
[16]
  CC50: > 100 µM
PBMC
  CC50: > 100 µM
KB
  CC50: > 100 µM
Influenza A virus
  EC50: > 100 µM
Influenza B virus
  EC50: 28 µM
Unidentified adenovirus
  EC50: > 100 µM
Hepatitis B virus [17]
  EC50: > 100 µM
Human rhinovirus sp.
  EC50: > 100 µM
Human alphaherpesvirus 1 [18]
  EC50: > 100 µM
Human alphaherpesvirus 1 [19]
  EC90: > 100 µM
